In ChEMBL document CHEMBL4393735, “Molecular modelling, synthesis, and biological evaluations of a 3,5-disubstituted isoxazole fatty acid analogue as a PPARα-selective agonist” (Bioorg Med Chem, 2019):
The source made the active and inactive calls.

Columns and labels:
SGBS [1] = assay: Upregulation of CD36 gene expression in human preadipocyte derived from Simpson-Golabi-Behmel syndrome (SGBS) patient at 2 uM measured for 12 days by qRT-PCR analysis; assay type: functional, cell-based
In short: (§1)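 SGBS cells were differentiated with serum-free induction medium containing 25 μM test agent, 2 μM rosiglitazone or 0.1% DMSO from day 0. IBMX and dexamethasone were removed on day 4 and medium was renewed on day 8. RNA was taken on days 0, 4, 8 and 12 for qPCR, normalized to TBP and to day 0. At least three biological replicates in duplicate, two-way ANOVA with Bonferroni.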

SGBS [2] = assay: Upregulation of PLIN1 gene expression in human preadipocyte derived from Simpson-Golabi-Behmel syndrome (SGBS) patient at 2 uM measured for 12 days by qRT-PCR analysis; assay type: functional, cell-based; in short: as §1
SGBS [3] = assay: Upregulation of FABP4 gene expression in human preadipocyte derived from Simpson-Golabi-Behmel syndrome (SGBS) patient at 2 uM measured for 12 days by qRT-PCR analysis; assay type: functional, cell-based; in short: as §1
SGBS [4] = assay: Upregulation of ADIPOQ gene expression in human preadipocyte derived from Simpson-Golabi-Behmel syndrome (SGBS) patient at 2 uM measured for 12 days by qRT-PCR analysis; assay type: functional, cell-based; in short: as §1
[5] = target: T1, Peroxisome proliferator-activated receptor alpha (Mus musculus) (UniProt P23204); assay: Agonist activity at PPARalpha in C57BL/6N mouse primary hepatocytes assessed as activation of PPARalpha mRNA expression at 1 uM measured after 18 hrs by qRT-PCR analysis; assay type: cell-based
T1 sequence (whole entry): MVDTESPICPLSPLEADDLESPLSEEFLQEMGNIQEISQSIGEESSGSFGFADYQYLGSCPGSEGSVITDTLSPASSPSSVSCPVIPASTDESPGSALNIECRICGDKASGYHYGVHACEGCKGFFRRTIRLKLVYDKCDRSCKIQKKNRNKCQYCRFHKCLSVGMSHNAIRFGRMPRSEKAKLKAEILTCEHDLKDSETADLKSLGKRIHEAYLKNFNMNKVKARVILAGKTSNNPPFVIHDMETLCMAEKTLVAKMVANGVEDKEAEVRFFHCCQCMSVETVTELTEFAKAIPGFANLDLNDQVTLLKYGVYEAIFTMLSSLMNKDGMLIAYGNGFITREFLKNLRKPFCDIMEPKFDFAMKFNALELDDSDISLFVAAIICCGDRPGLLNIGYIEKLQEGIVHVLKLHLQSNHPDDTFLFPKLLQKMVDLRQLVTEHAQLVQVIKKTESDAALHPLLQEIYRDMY
In short: (§2)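 Treatment for 18 h at 50 μM (or 1 μM for the 1 μM agents), DMSO vehicle. Harvested for qPCR. mRNA normalized to TBP by the comparative threshold method, expressed relative to DMSO control. Two biological replicates run in duplicate, mean ± SEM. Primary hepatocytes came from male C57BL/6N mice aged 7–8 weeks, isolated by portal-vein perfusion and digestion, seeded on collagen I and used on day 2. HuH-7 cells were kept in DMEM with 10% FBS and ITS.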

SGBS [6] = assay: Upregulation of CEBPA gene expression in human preadipocyte derived from Simpson-Golabi-Behmel syndrome (SGBS) patient at 2 uM measured for 12 days by qRT-PCR analysis; assay type: functional, cell-based; in short: as §1
SGBS [7] = assay: Upregulation of PPARgamma gene expression in human preadipocyte derived from Simpson-Golabi-Behmel syndrome (SGBS) patient at 2 uM measured for 12 days by qRT-PCR analysis; assay type: functional, cell-based; in short: as §1
[8] = target: T1, Peroxisome proliferator-activated receptor alpha (Mus musculus); assay: Agonist activity at PPARalpha in C57BL/6N mouse primary hepatocytes assessed as activation of Srebf1 mRNA expression at 1 uM measured after 18 hrs by qRT-PCR analysis; assay type: cell-based; in short: as §2
SGBS [9] = assay: Upregulation of ACSL1 gene expression in human preadipocyte derived from Simpson-Golabi-Behmel syndrome (SGBS) patient at 2 uM measured for 12 days by qRT-PCR analysis; assay type: functional, cell-based; in short: as §1
SGBS [10] = assay: Induction of adipocyte differentiation in human preadipocyte derived from Simpson-Golabi-Behmel syndrome (SGBS) patient assessed as lipid accumulation at 2 uM measured for 12 days by Oil red O staining based microscopic analysis; assay type: functional, cell-based
In short: (§3)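 Differentiation of SGBS preadipocytes was started in serum-free medium with transferrin, insulin, T3, hydrocortisol, IBMX and dexamethasone, plus 25 μM test agent, 2 μM rosiglitazone or 0.1% DMSO. On day 4 medium was switched to lack IBMX and dexamethasone, and it was renewed on day 8. Cells were fixed with 4% PFA and stained with 0.3% Oil Red O on days 0, 4, 8 and 12, then photographed.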

SGBS [11] = assay: Upregulation of ANGPTL4 gene expression in human preadipocyte derived from Simpson-Golabi-Behmel syndrome (SGBS) patient at 2 uM measured for 12 days by qRT-PCR analysis; assay type: functional, cell-based; in short: as §1
[12] = target: T1, Peroxisome proliferator-activated receptor alpha (Mus musculus); assay: Agonist activity at PPARalpha in C57BL/6N mouse primary hepatocytes assessed as activation of Scd1 mRNA expression at 1 uM measured after 18 hrs by qRT-PCR analysis; assay type: cell-based; in short: as §2
SGBS [13] = assay: Upregulation of CEBPA gene expression in human preadipocyte derived from Simpson-Golabi-Behmel syndrome (SGBS) patient at 25 uM measured for 12 days by qRT-PCR analysis; assay type: functional, cell-based; in short: as §1
[14] = target: T2, Peroxisome proliferator-activated receptor alpha (Homo sapiens) (UniProt Q07869); assay: Agonist activity at PPARalpha in human Huh7 cells assessed as SCD1 mRNA expression at 50 uM measured after 18 hrs by qRT-PCR analysis; assay type: cell-based; in short: as §2
T2 sequence (whole entry): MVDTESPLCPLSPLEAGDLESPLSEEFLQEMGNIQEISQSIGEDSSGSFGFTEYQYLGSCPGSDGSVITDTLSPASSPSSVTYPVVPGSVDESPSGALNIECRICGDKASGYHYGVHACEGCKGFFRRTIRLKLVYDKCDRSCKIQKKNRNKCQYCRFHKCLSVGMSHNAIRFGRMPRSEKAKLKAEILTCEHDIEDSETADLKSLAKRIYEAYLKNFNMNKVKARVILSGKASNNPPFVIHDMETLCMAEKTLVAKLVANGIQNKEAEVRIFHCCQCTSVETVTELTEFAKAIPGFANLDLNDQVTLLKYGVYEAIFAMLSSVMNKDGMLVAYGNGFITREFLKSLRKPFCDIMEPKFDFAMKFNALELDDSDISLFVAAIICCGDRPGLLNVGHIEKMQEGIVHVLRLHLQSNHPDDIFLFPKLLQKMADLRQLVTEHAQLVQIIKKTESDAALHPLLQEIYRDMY

[15] = target: T2, Peroxisome proliferator-activated receptor alpha (Homo sapiens); assay: Agonist activity at PPARalpha in human Huh7 cells assessed as activation of CPT1A mRNA expression at 50 uM measured after 18 hrs by qRT-PCR analysis; assay type: cell-based; in short: as §2
SGBS [16] = assay: Upregulation of CD36 gene expression in human preadipocyte derived from Simpson-Golabi-Behmel syndrome (SGBS) patient at 25 uM measured for 12 days by qRT-PCR analysis; assay type: functional, cell-based; in short: as §1
[17] = target: T1, Peroxisome proliferator-activated receptor alpha (Mus musculus); assay: Agonist activity at PPARalpha in C57BL/6N mouse primary hepatocytes assessed as activation of Cpt1a mRNA expression at 50 uM measured after 18 hrs by qRT-PCR analysis; assay type: cell-based; in short: as §2
SGBS [18] = assay: Upregulation of ACSL1 gene expression in human preadipocyte derived from Simpson-Golabi-Behmel syndrome (SGBS) patient at 25 uM measured for 12 days by qRT-PCR analysis; assay type: functional, cell-based; in short: as §1
[19] = target: T2, Peroxisome proliferator-activated receptor alpha (Homo sapiens); assay: Agonist activity at PPARalpha in human Huh7 cells assessed as PPARA mRNA expression at 50 uM measured after 18 hrs by qRT-PCR analysis; assay type: cell-based; in short: as §2
SGBS [20] = assay: Upregulation of PLIN1 gene expression in human preadipocyte derived from Simpson-Golabi-Behmel syndrome (SGBS) patient at 25 uM measured for 12 days by qRT-PCR analysis; assay type: functional, cell-based; in short: as §1
SGBS [21] = assay: Induction of adipocyte differentiation in human preadipocyte derived from Simpson-Golabi-Behmel syndrome (SGBS) patient assessed as lipid accumulation at 25 uM measured for 12 days by Oil red O staining based microscopic analysis; assay type: functional, cell-based; in short: as §3
SGBS [22] = assay: Upregulation of ADIPOQ gene expression in human preadipocyte derived from Simpson-Golabi-Behmel syndrome (SGBS) patient at 25 uM measured for 12 days by qRT-PCR analysis; assay type: functional, cell-based; in short: as §1
[23] = target: T1, Peroxisome proliferator-activated receptor alpha (Mus musculus); assay: Agonist activity at PPARalpha in C57BL/6N mouse primary hepatocytes assessed as SCD1 mRNA expression at 50 uM measured after 18 hrs by qRT-PCR analysis; assay type: cell-based; in short: as §2
SGBS [24] = assay: Upregulation of PPARgamma gene expression in human preadipocyte derived from Simpson-Golabi-Behmel syndrome (SGBS) patient at 25 uM measured for 12 days by qRT-PCR analysis; assay type: functional, cell-based
In short: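 SGBS cells grown 4 days in biotin/D-pantothenate medium, then differentiated without FBS (apo-transferrin, insulin, T3, hydrocortisol, IBMX, dexamethasone) with 25 μM compound or 0.1 % DMSO added from day 0. After 4 days, switched to maintenance medium without IBMX/dexamethasone, renewed day 8. qPCR on days 0, 4, 8, 12, normalized to TBP (comparative threshold) and to day 0. Minimum three biological replicates in duplicate, mean ± SEM.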

[25] = target: T2, Peroxisome proliferator-activated receptor alpha (Homo sapiens); assay: Agonist activity at PPARalpha in human Huh7 cells assessed as SREBF1 mRNA expression at 50 uM measured after 18 hrs by qRT-PCR analysis; assay type: cell-based; in short: as §2
SGBS [26] = assay: Upregulation of ANGPTL4 gene expression in human preadipocyte derived from Simpson-Golabi-Behmel syndrome (SGBS) patient at 25 uM measured for 12 days by qRT-PCR analysis; assay type: functional, cell-based; in short: as §1
[27] = target: T1, Peroxisome proliferator-activated receptor alpha (Mus musculus); assay: Agonist activity at PPARalpha in C57BL/6N mouse primary hepatocytes assessed as SREBF1 mRNA expression at 50 uM measured after 18 hrs by qRT-PCR analysis; assay type: cell-based; in short: as §2
SGBS [28] = assay: Upregulation of FABP4 gene expression in human preadipocyte derived from Simpson-Golabi-Behmel syndrome (SGBS) patient at 25 uM measured for 12 days by qRT-PCR analysis; assay type: functional, cell-based; in short: as §1
[29] = target: T2, Peroxisome proliferator-activated receptor alpha (Homo sapiens); assay: Agonist activity at PPARalpha in human Huh7 cells assessed as SCD1 mRNA expression at 1 uM measured after 18 hrs by qRT-PCR analysis; assay type: cell-based; in short: as §2
[30] = target: T2, Peroxisome proliferator-activated receptor alpha (Homo sapiens); assay: Agonist activity at PPARalpha in human Huh7 cells assessed as PPARA mRNA expression at 1 uM measured after 18 hrs by qRT-PCR analysis; assay type: cell-based; in short: as §2
[31] = target: T1, Peroxisome proliferator-activated receptor alpha (Mus musculus); assay: Agonist activity at PPARalpha in C57BL/6N mouse primary hepatocytes assessed as activation of Cpt1a mRNA expression at 1 uM measured after 18 hrs by qRT-PCR analysis; assay type: cell-based; in short: as §2
[32] = target: T2, Peroxisome proliferator-activated receptor alpha (Homo sapiens); assay: Agonist activity at PPARalpha in human Huh7 cells assessed as SREBF1 mRNA expression at 1 uM measured after 18 hrs by qRT-PCR analysis; assay type: cell-based; in short: as §2
[33] = target: T2, Peroxisome proliferator-activated receptor alpha (Homo sapiens); assay: Agonist activity at PPARalpha in human Huh7 cells assessed as activation of CPT1A mRNA expression at 1 uM measured after 18 hrs by qRT-PCR analysis; assay type: cell-based; in short: as §2
[34] = target: T1, Peroxisome proliferator-activated receptor alpha (Mus musculus); assay: Agonist activity at PPARalpha in C57BL/6N mouse primary hepatocytes assessed as PPARA mRNA expression at 50 uM measured after 18 hrs by qRT-PCR analysis; assay type: cell-based; in short: as §2

Compound	Activity [8]	Activity [12]	Activity (SGBS [13])	Activity [14]	Activity (SGBS [16])	Activity (SGBS [18])	Activity [19]	Activity (SGBS [20])	Activity (SGBS [21])	Activity (SGBS [22])	Activity [23]	Activity (SGBS [24])	Activity [25]	Activity (SGBS [26])	Activity [27]	Activity (SGBS [28])	Activity [34]	further results
CN(CCOc1ccc(CC2SC(=O)NC2=O)cc1)c1ccccn1 (stereo not given)	inactive	inactive																Activity (SGBS [1]): Active; Activity (SGBS [2]): Active; Activity (SGBS [3]): Active; Activity (SGBS [4]): Active; Activity [5]: Active; Activity (SGBS [6]): Active; Activity (SGBS [7]): Active; Activity (SGBS [9]): Active; Activity (SGBS [10]): Active; Activity (SGBS [11]): Active
Cc1cccc(Nc2cc(Cl)nc(SCC(=O)O)n2)c1C			Active	inactive	Active	Active	inactive	Active	Active	Active	Active	Active	inactive	Active	Active	Active		Activity [15]: Active; Activity [17]: Active
CC(C)(Sc1ccc(CCN(CCCCC2CCCCC2)C(=O)NC2CCCCC2)cc1)C(=O)O	Active	Active																Activity [29]: inactive; Activity [30]: inactive; Activity [31]: Active; Activity [32]: inactive; Activity [33]: Active
CCCCC/C=C/C(=O)CCCCCCCC(=O)O			Active	inactive	Active	Active	inactive	Active	Active	Active	inactive	Active	inactive	Active	inactive	Active	Active	
CCCCCCCC(=O)/C=C/CCCCCC(=O)O			Active	inactive	Active	Active	inactive	Active	Active	Active	inactive	Active	inactive	Active	inactive	Active	Active	
